According to ChEMBL document CHEMBL4513216, “Probing the Open Global Health Chemical Diversity Library for Multistage-Active Starting Points for Next-Generation Antimalarials” (ACS Infect Dis, 2020):

Assay: Toxicity liver stage against HepG2, at 10uM
Assay type: cell-based
Design: test concentration 10 uM, cell line HepG2-A16-CD81EGFP
Details: human, HepG2-A16-CD81EGFP cells; read-out: INHIBITION
Outline: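 Uninfected HepG2-A16-CD81EGFP cells, 3 × 10^3 per well, 1536-well, plated on prespotted compound at 10 μM final, parasite-free screening media added to match infected plates; puromycin 10 μM positive, DMSO 0.5% negative; run in parallel with 48 h PbLuc assay at 37 °C, 5% CO2; viability by CellTiter-Glo luminescence, normalized to controls.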

Compound	cytotoxicity at 10 µM [%]
NC(=O)C1CCN(CCc2ccc(NCc3ccoc3)cc2)CC1	-26.2
Cc1cc(C)nc(N2CCC(Cn3cc(C(=O)N(C)C)cn3)CC2)n1	6.28
CC(C)c1nn(C)c(N(C)C)c1CNCc1ccc(N(C)C)nc1	-8.42
CNC(=O)Cc1cc2nccc(-c3c(OC)cccc3OC)n2n1	-10.4
OCC1CCCN1c1cc(NCCNc2cccnn2)ncn1 (centres undefined)	18.5
CN(C)S(=O)(=O)N1CCN(c2cc(-n3cccc3)ncn2)CC1	0.781
CCn1cc2[nH]c(OC)c(CNC(=O)C3CCS(=O)(=O)CC3)cc-2c1=O	4.93
O=C(c1nc(N2CCCC2)ncc1Cl)N1CCN(Cc2ccsc2)CC1	-56
CN(C)c1cccc(C2CCCN2c2nc3c(cnn3C)c(=O)[nH]2)c1 (centres undefined)	0.91
CSc1ccc(C(=O)N2CC(=O)N(Cc3cccs3)CC(O)C2)cc1 (centres undefined)	2.31
COCc1cc(N2CCOC(c3ccc(F)cc3)C2)ncn1 (centres undefined)	-0.987
Cc1cccc(S(=O)(=O)NC(=O)c2ccc3c(c2)nnn3C)c1	-8.97
Cn1ccnc1CN1CCc2onc(COCC3CC3)c2C1	6.86
COc1ccnc(N2CCN(C(=O)Cc3ccn(C(C)C)n3)CC2)n1	-16.2
CC(C)CN1C[C@H]2N(c3ncccn3)CCC[C@@]2(C(=O)NCC2CC2)C1	-94.6
CCNc1nc2cn(-c3ccc(C)c(C)c3)c(=O)c-2c[nH]1	0.255
Clc1ccc(N2CCC(OCC3CCCCO3)CC2)nc1 (centres undefined)	-1.8
Cc1oc(-c2nc(C#N)c(NCC(C)C)o2)cc1S(=O)(=O)N1CCCC1	13.1
O=C1CC[C@@H]2[C@@H](CCN2C(=O)c2ccsc2)N1Cc1ccncc1	-71.5
O=C(NCCn1ccc(-c2ccccn2)n1)C1CC1	7.49
O=C1NCCN(C(=O)c2cn3ccsc3n2)C1c1cccc(F)c1 (centres undefined)	-5.18
Fc1cccc(C(NCc2ncc[nH]2)c2ccccc2)c1 (centres undefined)	1.35

Compound	cytotoxicity at 10 µM [%]
Cc1ccc(CNCc2cccc3cccnc23)c(OC2CCOC2)c1 (centres undefined)	1.42
O=C(N[C@@H]1CN(c2ncc(F)cn2)[C@@H]2COC[C@@H]21)c1cscn1	-139
CC(=O)N1CCC(c2nccnc2CNC(=O)c2cc[nH]n2)CC1	-6.27
CN1CCN(c2cc(NC(=O)Cn3ccc4ccccc43)ncn2)CC1	-0.973
CC(C)CCc1noc(CN2CCCN(C(=O)c3ccco3)CC2)n1	-7.06
Cc1ncncc1C(=O)N1CCCC(n2cccn2)C1 (centres undefined)	-4.77
O=C(CCc1ccco1)Nc1cccc(S(=O)(=O)C(F)F)c1	-42.5
CCN(CC1CCOC1)C(=O)Nc1ccc(OCC(F)(F)F)nc1 (centres undefined)	-11.3
CNC(=O)c1cccnc1NCCOc1ccc(CC#N)cc1	-1.53
CC(C)n1cnnc1CN(C)Cc1ccoc1	3.15
CN1CCN(c2cc(CNC(=O)c3ccc(=O)n(C)c3)ccn2)CC1	-6.95
O=C(CN1CCC(c2nnc(C(F)(F)F)o2)CC1)Nc1cccnc1	-2.46
COC(=O)c1ccc(N2CCN(C(=O)c3ccn(C)c(=O)c3)CC2)cc1	2.7
CNC(=O)[C@H]1C[C@H]2CN(Cc3cccc(C)c3)C[C@@H]1O2	8.97
CC(NC(=O)NCCn1ccnc1)c1ccc2c(c1)CCC(=O)N2 (centres undefined)	-18.1
CCc1nc(CN(C(C)=O)C2CCN(CCc3cnn(C)c3)C2)no1 (centres undefined)	-6.38
CN(C)S(=O)(=O)N1CC[C@]2(O)CCN(Cc3cc(F)cc(F)c3)C[C@@H]2C1	-0.757
COc1ccc(CN2CCn3cc(CN4CCCCC4)nc3C2)cc1	4.7
Cc1noc([C@@H]2C[C@H]3CN(Cc4cc(C)on4)C[C@H]3O2)n1	-9.33
CCNC(=O)CNC(=O)Nc1cccc(Cl)c1SC(F)F	-1.76
Cc1cc(C)c(C#N)c(NCCn2cnnc2C(C)C)n1	10.2
CCc1n[nH]c(C2CN(C(=O)Cc3ccc(C)nc3)CCO2)n1 (centres undefined)	6.97
